Measured values reported in ChEMBL document CHEMBL5724801, “EUbOPEN Chemogenomics Library - Multiplex” (2024).
Values joined by “and” are separate entries in the source; they are usually repeats but may differ in a detail not shown here. Equal values may be shown once.

Columns and labels:
Fibroblast = test: Multiplex assay against human fibroblast; assay type: toxicity, cell-based
In short: (§1)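 At seeding, live cells were stained with Hoechst33342, BioTracker Green Microtubule Cytoskeleton Dye, MitoTracker Red and Annexin V Alexa Fluor 680. After compound addition they were imaged on a CQ1 microscope at 37°C and 5% CO2, and CellPathfinder machine-learning gating sorted them into Hoechst high-intensity objects or normal cells, with normal cells further split into healthy, pyknosed or fragmented nuclei and pyknosed cells into mitotic or apoptotic. Tubulin, mitochondrial-mass and membrane-permeability phenotypes are given as per cents of cells with healthy nuclei.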

HEK-293T = test: Multiplex assay against HEK293T; assay type: toxicity, cell-based; settings: human; in short: as §1
[1] = 12 h, 1 µM, compound concentration 1 uM
[2] = 12 h, 10 µM, compound concentration 10 uM
[3] = 24 h, 1 µM, compound concentration 1 uM
[4] = 24 h, 10 µM, compound concentration 10 uM
[5] = 48 h, 1 µM, compound concentration 1 uM
[6] = 48 h, 10 µM, compound concentration 10 uM

CCC(=N\O)/C(C)=C/c1ccc(F)cc1 [A-079]
Population Apoptotic (%) (Fibroblast; [1]): 15.91% and 23.08% | Population Fragmented Nuclei (%) (Fibroblast; [1]): 8.18% and 2.86% | Population Healthy Nuclei (%) (Fibroblast; [1]): 71.82% and 82.29% | Population Hoechst High Intensity Objects (%) (Fibroblast; [1]): 0% | Population Membrane Permeable-Phenotype (%) (Fibroblast; [1]): 3.16% and 4.86% | Population Mitochondria Different-Phenotype (%) (Fibroblast; [1]): 3.16% and 9.72% | Population Mitotic Cells (%) (Fibroblast; [1]): 84.09% and 76.92% | Population Normal (%) (Fibroblast; [1]): 100% | Population Pyknosed Nuclei (%) (Fibroblast; [1]): 20% and 14.86% | Population Tubulin-Different-Phenotype (%) (Fibroblast; [1]): 10.13% and 14.58% | Total Cell Count (Fibroblast; [1]): 220 and 175 | Population Apoptotic (%) (Fibroblast; [2]): 11.32% and 27.78% | Population Fragmented Nuclei (%) (Fibroblast; [2]): 6.99% and 5.71% | Population Healthy Nuclei (%) (Fibroblast; [2]): 64.52% and 81.43% | Population Hoechst High Intensity Objects (%) (Fibroblast; [2]): 0% | Population Membrane Permeable-Phenotype (%) (Fibroblast; [2]): 5.83% and 7.02% | Population Mitochondria Different-Phenotype (%) (Fibroblast; [2]): 5% and 9.65% | Population Mitotic Cells (%) (Fibroblast; [2]): 88.68% and 72.22% | Population Normal (%) (Fibroblast; [2]): 100% | Population Pyknosed Nuclei (%) (Fibroblast; [2]): 28.49% and 12.86% | Population Tubulin-Different-Phenotype (%) (Fibroblast; [2]): 13.33% and 21.93% | Total Cell Count (Fibroblast; [2]): 186 and 140 | Population Apoptotic (%) (Fibroblast; [3]): 15.15% and 10.53% | Population Fragmented Nuclei (%) (Fibroblast; [3]): 10% and 1.7% | Population Healthy Nuclei (%) (Fibroblast; [3]): 75.65% and 87.5% | Population Hoechst High Intensity Objects (%) (Fibroblast; [3]): 0% | Population Membrane Permeable-Phenotype (%) (Fibroblast; [3]): 2.3% and 3.25% | Population Mitochondria Different-Phenotype (%) (Fibroblast; [3]): 2.87% and 6.49% | Population Mitotic Cells (%) (Fibroblast; [3]): 84.85% and 89.47% | Population Normal (%) (Fibroblast; [3]): 100% | Population Pyknosed Nuclei (%) (Fibroblast; [3]): 14.35% and 10.8% | Population Tubulin-Different-Phenotype (%) (Fibroblast; [3]): 10.92% and 9.74% | Total Cell Count (Fibroblast; [3]): 230 and 176 | Population Apoptotic (%) (Fibroblast; [4]): 17.14% and 20.83% | Population Fragmented Nuclei (%) (Fibroblast; [4]): 8.85% and 6.62% | Population Healthy Nuclei (%) (Fibroblast; [4]): 72.92% and 77.48% | Population Hoechst High Intensity Objects (%) (Fibroblast; [4]): 0% | Population Membrane Permeable-Phenotype (%) (Fibroblast; [4]): 10.71% and 3.42% | Population Mitochondria Different-Phenotype (%) (Fibroblast; [4]): 7.86% and 4.27% | Population Mitotic Cells (%) (Fibroblast; [4]): 82.86% and 79.17% | Population Normal (%) (Fibroblast; [4]): 100% | Population Pyknosed Nuclei (%) (Fibroblast; [4]): 18.23% and 15.89% | Population Tubulin-Different-Phenotype (%) (Fibroblast; [4]): 19.29% and 19.66% | Total Cell Count (Fibroblast; [4]): 192 and 151 | Population Apoptotic (%) (Fibroblast; [5]): 46.15% and 36.36% | Population Fragmented Nuclei (%) (Fibroblast; [5]): 10.24% and 4.69% | Population Healthy Nuclei (%) (Fibroblast; [5]): 84.65% and 89.58% | Population Hoechst High Intensity Objects (%) (Fibroblast; [5]): 0% | Population Membrane Permeable-Phenotype (%) (Fibroblast; [5]): 0.47% and 4.65% | Population Mitotic Cells (%) (Fibroblast; [5]): 53.85% and 63.64% | Population Normal (%) (Fibroblast; [5]): 100% | Population Pyknosed Nuclei (%) (Fibroblast; [5]): 5.12% and 5.73% | Total Cell Count (Fibroblast; [5]): 254 and 192 | Population Apoptotic (%) (Fibroblast; [6]): 20% and 36.36% | Population Fragmented Nuclei (%) (Fibroblast; [6]): 12.33% and 5.62% | Population Healthy Nuclei (%) (Fibroblast; [6]): 80.82% and 87.5% | Population Hoechst High Intensity Objects (%) (Fibroblast; [6]): 0% | Population Membrane Permeable-Phenotype (%) (Fibroblast; [6]): 1.69% and 6.43% | Population Mitotic Cells (%) (Fibroblast; [6]): 80% and 63.64% | Population Normal (%) (Fibroblast; [6]): 100% | Population Pyknosed Nuclei (%) (Fibroblast; [6]): 6.85% and 6.88% | Population Tubulin-Different-Phenotype (%) (Fibroblast; [6]): 6.78% and 17.86% | Total Cell Count (Fibroblast; [6]): 219 and 160 | Population Apoptotic (%) (HEK-293T; [1]): 11.21% and 9.93% | Population Fragmented Nuclei (%) (HEK-293T; [1]): 3.75% and 3.83% | Population Hoechst High Intensity Objects (%) (HEK-293T; [1]): 0% | Population Membrane Permeable-Phenotype (%) (HEK-293T; [1]): 0% and 2.86% | Population Mitochondria Different-Phenotype (%) (HEK-293T; [1]): 29.63% and 22.86% | Population Mitotic Cells (%) (HEK-293T; [1]): 88.79% and 90.07% | Population Normal (%) (HEK-293T; [1]): 100% | Population Pyknosed Nuclei (%) (HEK-293T; [1]): 31.1% and 77.05% | Total Cell Count (HEK-293T; [1]): 373 and 183 | Population Apoptotic (%) (HEK-293T; [2]): 7.79% and 9.52% | Population Fragmented Nuclei (%) (HEK-293T; [2]): 0.57% and 1.59% | Population Hoechst High Intensity Objects (%) (HEK-293T; [2]): 0.28% and 0.79% | Population Membrane Permeable-Phenotype (%) (HEK-293T; [2]): 0.51% and 0% | Population Mitotic Cells (%) (HEK-293T; [2]): 92.21% and 90.48% | Population Normal (%) (HEK-293T; [2]): 99.72% and 99.21% | Population Pyknosed Nuclei (%) (HEK-293T; [2]): 43.87% and 83.33% | Total Cell Count (HEK-293T; [2]): 352 and 127 | Population Apoptotic (%) (HEK-293T; [3]): 14.77% and 10.19% | Population Fragmented Nuclei (%) (HEK-293T; [3]): 4.65% and 2.11% | Population Healthy Nuclei (%) (HEK-293T; [3]): 80.21% and 41.05% | Population Hoechst High Intensity Objects (%) (HEK-293T; [3]): 0% | Population Membrane Permeable-Phenotype (%) (HEK-293T; [3]): 1.72% and 1.28% | Population Mitochondria Different-Phenotype (%) (HEK-293T; [3]): 15.02% and 6.41% | Population Mitotic Cells (%) (HEK-293T; [3]): 85.23% and 89.81% | Population Normal (%) (HEK-293T; [3]): 100%
